In ChEMBL document CHEMBL3271935, “Synthesis and biological activity of some broad-spectrum N-acylphenyglycine cephalosporins” (1977):
In brackets after ≈: the same amount, converted by molar mass.

How the values were obtained:
[1] = tested on: Staphylococcus aureus; test: Antibacterial activity against penicillin G resistant Staphylococcus aureus HH 127 assessed as growth inhibition by two-fold agar dilution method; assay type: functional
How it was run: (§1)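 Twofold agar dilution on Trypticase soy agar buffered to pH 6.0. MIC reported in μg/mL.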

[2] = tested on: Morganella morganii; test: Antibacterial activity against indole positive Proteus morganii 179 assessed as growth inhibition by two-fold agar dilution method; assay type: functional
How it was run: (§2)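 MIC (μg/mL) by twofold agar dilution on Trypticase soy agar buffered to pH 6.0.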

[3] = tested on: Salmonella paratyphi; test: Antibacterial activity against Salmonella paratyphi ATCC 12176 assessed as growth inhibition by two-fold agar dilution method; assay type: functional, Salmonella enterica subsp. enterica serovar Paratyphi A; details: Salmonella enterica; how it was run: as §1
[4] = tested on: Escherichia coli; test: Antibacterial activity against Escherichia coli 12140 infected in sc dosed mouse administered at 1 to 5 hrs measured for 3 days; assay type: functional; details: Escherichia coli, 12140, sc; read-out: PD50
How it was run: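 Mice infected intraperitoneally with about 2×10^3 organisms per mouse of E. coli 12140 culture diluted in 5% hog gastric mucin, giving uniformly lethal infection. Fourfold dilutions given subcutaneously in equally divided portions at 1 and 5 h postinfection, five groups per compound. Survivors observed 3 days. PD50 is total dose (mg/kg) protecting 50%, calculated by Litchfield–Wilcoxon method.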

[5] = tested on: Klebsiella aerogenes; test: Antibacterial activity against Enterobacter aerogenes ATCC 13048 assessed as growth inhibition by two-fold agar dilution method; assay type: functional; how it was run: as §2
[6] = tested on: Klebsiella pneumoniae; test: Antibacterial activity against Klebsiella pneumoniae 4200 assessed as growth inhibition by two-fold agar dilution method; assay type: functional; how it was run: as §2
[7] = tested on: Pseudomonas aeruginosa; test: Antibacterial activity against Pseudomonas aeruginosa HH 63 assessed as growth inhibition by two-fold agar dilution method; assay type: functional; how it was run: as §2
[8] = tested on: Escherichia coli; test: Antibacterial activity against Escherichia coli 12140 assessed as growth inhibition by two-fold agar dilution method; assay type: functional; how it was run: as §2
[9] = tested on: Pseudomonas aeruginosa; test: Antibacterial activity against Pseudomonas aeruginosa 219 assessed as growth inhibition; assay type: functional
How it was run: (§3)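 Broth MIC by the standard microtiter technique in unbuffered Mueller-Hinton broth.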

[10] = tested on: Pseudomonas aeruginosa; test: Antibacterial activity against Pseudomonas aeruginosa 1042 assessed as growth inhibition; assay type: functional; how it was run: as §3
[11] = tested on: Pseudomonas aeruginosa; test: Antibacterial activity against Pseudomonas aeruginosa 1063 assessed as growth inhibition; assay type: functional; how it was run: as §3
[12] = tested on: Pseudomonas aeruginosa; test: Antibacterial activity against Pseudomonas aeruginosa 1062 assessed as growth inhibition; assay type: functional; how it was run: as §3
[13] = tested on: Pseudomonas aeruginosa; test: Antibacterial activity against Pseudomonas aeruginosa 1504 assessed as growth inhibition; assay type: functional; how it was run: as §3
[14] = tested on: Pseudomonas aeruginosa; test: Antibacterial activity against Pseudomonas aeruginosa 1106 assessed as growth inhibition; assay type: functional; how it was run: as §3
[15] = tested on: Pseudomonas aeruginosa; test: Antibacterial activity against Pseudomonas aeruginosa 647 assessed as growth inhibition; assay type: functional; how it was run: as §3
[16] = tested on: Pseudomonas aeruginosa; test: Antibacterial activity against Pseudomonas aeruginosa 864 assessed as growth inhibition; assay type: functional; how it was run: as §3

Compound	MIC [1]	MIC [2]	MIC [3]	ED50 [4]	MIC [5]	MIC [6]	MIC [7]	MIC [8]	MIC [9]	MIC [10]	MIC [11]	MIC [12]	MIC [13]	MIC [14]	MIC [15]	MIC [16]
CC(=O)OCC1=C(C(=O)[O-])N2C(=O)[C@@H](NC(=O)C(NC(=O)[C@H]3C[C@H]3C(=O)[O-])c3ccccc3)[C@H]2SC1.[Na+].[Na+] (mixture of isomers)	6.3 µg/mL	12.5 µg/mL	6.3 µg/mL	25 mg/kg	12.5 µg/mL	3.1 µg/mL	> 200 µg/mL	12.5 µg/mL								
CC(=O)OCC1=C(C(=O)[O-])N2C(=O)[C@@H](NC(=O)C(NC(=O)C3CO3)c3ccccc3)[C@H]2SC1.[Na+] (mixture of isomers)	1.6 µg/mL	25 µg/mL	12.5 µg/mL	100 mg/kg	25 µg/mL	12.5 µg/mL	> 200 µg/mL	25 µg/mL								
Cn1nnnc1SCC1=C(C(=O)[O-])N2C(=O)[C@@H](NC(=O)C(NC(=O)COCC(=O)[O-])c3ccccc3)[C@H]2SC1.[Na+].[Na+] (some centres undefined)	3.1 µg/mL	0.4 µg/mL	1.6 µg/mL	8.7 mg/kg	3.1 µg/mL	0.8 µg/mL	200 µg/mL	1.6 µg/mL	125 µg/mL	250 µg/mL	500 µg/mL	250 µg/mL	125 µg/mL	500 µg/mL	125 µg/mL	500 µg/mL
CC(=O)OCC1=C(C(=O)[O-])N2C(=O)[C@@H](NC(=O)C(NC(=O)[C@@H]3O[C@@H]3C(=O)[O-])c3ccccc3)[C@H]2SC1.[Na+].[Na+] (single isomer, unassigned; diastereomer 2)	12.5 µg/mL	200 µg/mL	6.3 µg/mL	72 mg/kg	25 µg/mL	6.3 µg/mL	> 200 µg/mL	12.5 µg/mL								
Cn1nnnc1SCC1=C(C(=O)[O-])N2C(=O)[C@@H](NC(=O)C(NC(=O)CCCC(=O)[O-])c3ccccc3)[C@H]2SC1.[Na+].[Na+] (some centres undefined)	3.1 µg/mL	12.5 µg/mL	6.3 µg/mL	100 mg/kg	25 µg/mL	6.3 µg/mL	> 200 µg/mL	12.5 µg/mL	> 500 µg/mL	> 500 µg/mL	> 500 µg/mL	> 500 µg/mL	> 500 µg/mL	> 500 µg/mL	> 500 µg/mL	> 500 µg/mL
Cn1nnnc1SCC1=C(C(=O)[O-])N2C(=O)[C@@H](NC(=O)C(NC(=O)C3OC3C(=O)[O-])c3ccccc3)[C@H]2SC1.[Na+].[Na+] (mixture of isomers)	6.3 µg/mL	0.4 µg/mL	1.6 µg/mL	7 mg/kg	1.6 µg/mL	0.8 µg/mL	50 µg/mL	0.8 µg/mL	125 µg/mL	63 µg/mL	500 µg/mL	63 µg/mL	63 µg/mL	500 µg/mL	63 µg/mL	500 µg/mL
Cn1nnnc1SCC1=C(C(=O)[O-])N2C(=O)[C@@H](NC(=O)C(NC(=O)[C@@H]3O[C@@H]3C(=O)[O-])c3ccccc3)[C@H]2SC1.[Na+].[Na+] (mixture of isomers)	12.5 µg/mL	3.1 µg/mL	6.3 µg/mL	35 mg/kg	12.5 µg/mL	3.1 µg/mL	200 µg/mL	6.3 µg/mL	500 µg/mL	> 500 µg/mL	> 500 µg/mL	> 500 µg/mL	500 µg/mL	> 500 µg/mL	> 500 µg/mL	500 µg/mL
CC(=O)OCC1=C(C(=O)[O-])N2C(=O)[C@@H](NC(=O)C(NC(=O)C3CCC(C(=O)[O-])O3)c3ccccc3)[C@H]2SC1.[Na+].[Na+] (some centres undefined)	6.3 µg/mL	50 µg/mL	12.5 µg/mL	140 mg/kg	25 µg/mL	6.3 µg/mL	200 µg/mL	12.5 µg/mL								
CC(=O)OCC1=C(C(=O)O)N2C(=O)[C@@H](NC(=O)Cc3cccs3)[C@H]2SC1 [CEPHALOTHIN]	0.2 µg/mL (≈ 0.504 µM)	> 200 µg/mL	0.8 µg/mL (≈ 2.02 µM)	50 mg/kg	12.5 µg/mL (≈ 31.5 µM)	1.6 µg/mL (≈ 4.04 µM)	> 200 µg/mL	3.1 µg/mL (≈ 7.82 µM)								
CC(=O)OCC1=C(C(=O)[O-])N2C(=O)[C@@H](NC(=O)C(NC(=O)CCCC(=O)[O-])c3ccccc3)[C@H]2SC1.[Na+].[Na+] (some centres undefined)	6.3 µg/mL	> 200 µg/mL	25 µg/mL	100 mg/kg	100 µg/mL	25 µg/mL	> 200 µg/mL	50 µg/mL								
CC(=O)OCC1=C(C(=O)O)N2C(=O)[C@@H](NC(=O)[C@H](N)c3ccccc3)[C@H]2SC1 [CEPHALOGLYCIN]	3.1 µg/mL (≈ 7.65 µM)	> 200 µg/mL	3.1 µg/mL (≈ 7.65 µM)		50 µg/mL (≈ 123 µM)	3.1 µg/mL (≈ 7.65 µM)	> 200 µg/mL	3.1 µg/mL (≈ 7.65 µM)								
CC(=O)OCC1=C(C(=O)O)N2C(=O)[C@@H](NC(=O)C(NC(=O)CSCC(=O)O)c3ccccc3)[C@H]2SC1 (some centres undefined)	3.1 µg/mL (≈ 5.77 µM)	12.5 µg/mL (≈ 23.3 µM)	6.3 µg/mL (≈ 11.7 µM)	64 mg/kg	25 µg/mL (≈ 46.5 µM)	6.3 µg/mL (≈ 11.7 µM)	> 200 µg/mL	12.5 µg/mL (≈ 23.3 µM)								
CC(=O)OCC1=C(C(=O)[O-])N2C(=O)[C@@H](NC(=O)C(NC(=O)COCC(=O)[O-])c3ccccc3)[C@H]2SC1.[Na+].[Na+] (some centres undefined)	3.1 µg/mL	12.5 µg/mL	12.5 µg/mL	21.5 mg/kg	12.5 µg/mL	3.1 µg/mL	> 200 µg/mL	6.3 µg/mL								
Cn1nnnc1SCC1=C(C(=O)O)N2C(=O)[C@@H](NC(=O)C(N)c3ccccc3)[C@H]2SC1 (some centres undefined)	3.1 µg/mL (≈ 6.72 µM)	6.3 µg/mL (≈ 13.7 µM)	1.6 µg/mL (≈ 3.47 µM)	1.4 mg/kg	1.6 µg/mL (≈ 3.47 µM)	1.6 µg/mL (≈ 3.47 µM)	> 200 µg/mL	3.1 µg/mL (≈ 6.72 µM)								
CC(=O)OCC1=C(C(=O)[O-])N2C(=O)[C@@H](NC(=O)C(NC(=O)C3OC3C(=O)[O-])c3ccccc3)[C@H]2SC1.[Na+].[Na+] (single isomer, unassigned; diastereomer 1)	6.3 µg/mL	3.1 µg/mL	1.6 µg/mL	12.5 mg/kg	3.1 µg/mL	0.8 µg/mL	100 µg/mL	1.6 µg/mL								
Cn1nnnc1SCC1=C(C(=O)[O-])N2C(=O)[C@@H](NC(=O)[C@H](NC(=O)[C@H]3O[C@@H]3C(=O)[O-])c3ccccc3)[C@H]2SC1.[Na+].[Na+] (mixture of isomers)	1.6 µg/mL	25 µg/mL	12.5 µg/mL	150 mg/kg	25 µg/mL	12.5 µg/mL	> 200 µg/mL	25 µg/mL								
